Legend:
[1] = melting temperature; fluorescence melt of hairpins on a sequencing array, two-state fit, raised by 9.35 °C to match UV melts; conditions: sodium 0.088 M
Method in brief: (§1)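 Folding enthalpy and melting temperature come from bootstrapped two-state fits to Cy3 fluorescence of library hairpins carrying annealed Cy3 and quencher oligos on a sequenced MiSeq flow cell. Imaging was done in 50 mM Na-HEPES pH 8.0, 25 mM NaCl, stepping by 2.5 °C up to 60 °C, and signals were normalised to pre-quench Cy3 and to control constructs. Results of four replicates were combined by inverse variance, and fitted temperatures were raised by 9.35 °C to match UV melts.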

[2] = folding enthalpy; higher = less favourable; fluorescence melt of hairpins on a sequencing array, two-state fit; conditions: sodium 0.088 M
Method in brief: as §1

Sequence	Tm [1] [°C]	folding enthalpy [2] [kcal/mol]
GATCATCCCGATGATC ((((((....))))))	52.1	-51.9
GATCCACTTGTGGATC ((((((....))))))	66.5	-37.5
GCGAAGGTTCGC ((((....))))	50.4	-20.8
GGCGAAGGAAACTCCGCC ((((.((....)).))))	51.1	-34.4
GTAGGGCGAAAGCCATAC (((.(((....))).)))	55.6	-22.2
GATCCTCTTAGGATC ((((((...))))))	55.2	-35.3
GGTAACGAAAGTTAAACC ((((((....)))..)))	32.3	-16.1
GATCGAATGGTCGATC ((((((....))))))	51.4	-20.2
GCCAGGCGAAAGCCCGGC (((.(((....))).)))	66.2	-24.5
GCTAATGGAAACACTAGC ((((.((....)).))))	31.2	-23.9
GGAGCTCGAAAGAGGTCC (((.(((....))).)))	65.9	-37.8
GTCGGCGAAAGCCACGAC ((((((....)))..)))	56	-14.4
GCGAGTTCTCGC ((((....))))	56.2	-25.6
GCTGCAGGAAACTGCAAC (.(((((....))))).)	40.9	-13.5
GCCCATCCGAAAGGAGGC (((..(((....))))))	44.5	-14.3
GATCTACAAGTAGATC ((((((....))))))	48.2	-34.2
GACCAGGGAAACCCGGTC ((((.((....)).))))	50.1	-37.7
GAAGTTGGAAACAACTTC (((((((....)))))))	57.3	-41.2
GCGATGCGAAAGCCTTGC ((.(.((....)).).))	36.3	-25.4
GCTTCCGAAAGGATGAGC ((((((....)))..)))	41.2	-18.7
GCGAACCGAAAGGTACGC (((.(((....))).)))	64.3	-45.7
GAGTACGAAAGTAGACTC ((((((....)))..)))	35.8	-16.8
GATCAGTATTCTGATC ((((((....))))))	51	-39.1

Sequence	Tm [1] [°C]	folding enthalpy [2] [kcal/mol]
GCCCCTCGAAAGAGAGGC (((.(((....))).)))	52.8	-31.4
GCAGTCGAAAGACTATGC ((((((....)))..)))	46.2	-17.8
GGAATGGGAAACTGTTCC ((((..(....)..))))	35	-25.8
GATCAGATTACTGATC ((((((....))))))	50	-30.3
GCGTACGAAAGTAATCGC ((((((....)))..)))	44.1	-23.6
GGAATCCGAAAGGACTCC (((.(((....))).)))	46.3	-26.2
GCGAACGGTCGC ((((....))))	47.7	-30.9
GCACCTGGAAACAGGTAC (.(((((....))))).)	40.9	-13.2
GATCGTCCTTACGATC ((((((....))))))	53.8	-40.7
GGGAGCGAAAGCTAGCCC ((((((....)))..)))	42.7	-14.2
GCCAGCGAAAGCTTCGGC ((((((....)))..)))	47.8	-23.7
TCCCAGAAATGGGA (((((....)))))	43.8	-15.9
GCCGAGGGAAACCTCAGC ((.((((....)))).))	43.1	-23.7
GACTGCCGAAAGGCCGTC (((.(((....))).)))	53.4	-25
GAGAACGAAAGTTACTC ((((((....))).)))	31.1	-12.4
GCGGATTCGAAAGAACGC (((..(((....))))))	45.1	-27.2
GATCGACCGGTCGATC ((((((....))))))	61.5	-51.5
CGAACGGAAACGTGTTCG ((((((....)))..)))	42.6	-26.7
GCGGGCGAAAGCCTACGC ((((((....)))..)))	61.5	-18.8
GCTGAACGAAAGTTAGC (((.(((....))))))	44.1	-26
GAGAACCCGAAAGGGCTC (((..(((....))))))	34.9	-13.9
GACTAAGGAAACTTGGTC (((.(((....))).)))	39.3	-30.1
GGACTCGGAAACGAATCC (((.(((....))).)))	40.9	-26.7
